From ChEMBL document CHEMBL2203278, “N-Phenyl-4-hydroxy-2-quinolone-3-carboxamides as selective inhibitors of mutant H1047R phosphoinositide-3-kinase (PI3Kα)” (Bioorg Med Chem, 2012)

Assays:
[1] = tested on: HCT-116; test: Growth inhibition of human HCT116 cells expressing PI3Kalpha H1047R mutant by MTT assay; format: functional, cell-based
Procedure, shortened: (§1)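 Growth of parental (WT) and H1047R-mutant HCT116 cells was measured by MTT assay, with absorbance read at 570 nm.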

[2] = molecular target: Phosphatidylinositol 4,5-bisphosphate 3-kinase catalytic subunit alpha isoform (Homo sapiens) (UniProt P42336); test: Inhibition of PI3Kalpha in human HCT116 cells assessed as inhibition of Akt phosphorylation at S473 residue relative to DMSO; format: cell-based; conditions: HCT-116
Procedure, shortened: (§2)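 AKT activation was read as pAKT on immunoblots of lysates from compound-treated HCT116-WT and HCT116-MUT cells, tested at a single concentration. Lysate protein was measured by the […]. Blots were blocked in 5% milk/TBST, probed with primary antibody (1:1000) and HRP secondary (1:1000), and developed by ECL. Band areas were quantified relative to DMSO.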

[3] = tested on: HCT-116; test: Growth inhibition of human HCT116 cells by MTT assay; format: functional, cell-based; procedure, shortened: as §1
[4] = tested on: Phosphatidylinositol 4,5-bisphosphate 3-kinase catalytic subunit alpha isoform (Homo sapiens), P42336 [H1047R]; test: Inhibition of PI3Kalpha H1047R mutant in human HCT116 cells relative to LY294002; format: cell-based; conditions: HCT-116
Procedure, shortened: (§3)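 PI3K kinase activity was assayed in lysates of compound-treated HCT116-WT and HCT116-MUT cells, using a single compound concentration. Cells were washed with PBS, lysed, and the supernatants were collected by centrifugation for 15 min. Resulting band areas were quantified densitometrically relative to LY294002.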

[5] = molecular target: Phosphatidylinositol 4,5-bisphosphate 3-kinase catalytic subunit alpha isoform (Homo sapiens) (UniProt P42336); test: Inhibition of PI3Kalpha in human HCT116 cells assessed as increase in PARP cleavage relative to LY294002; format: cell-based; conditions: HCT-116
Procedure, shortened: (§4)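 Apoptosis was assessed in HCT116-WT and HCT116-MUT cells, each treated with compound at a single concentration, by immunoblot for the 88 kDa cleaved PARP product. Blots were blocked in 5% milk/TBST, probed with primary antibody (1:1000) and peroxidase secondary (1:1000), and developed by ECL. Band areas were quantified by densitometry relative to LY294002.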

[6] = tested on: Phosphatidylinositol 4,5-bisphosphate 3-kinase catalytic subunit alpha isoform (Homo sapiens), P42336 [H1047R]; test: Inhibition of PI3Kalpha H1047R mutant in human HCT116 cells assessed as increase in PARP cleavage relative to LY294002; format: cell-based; conditions: HCT-116; procedure, shortened: as §4
[7] = molecular target: Phosphatidylinositol 4,5-bisphosphate 3-kinase catalytic subunit alpha isoform (Homo sapiens) (UniProt P42336); test: Inhibition of PI3Kalpha in human HCT116 cells relative to LY294002; format: cell-based; conditions: HCT-116; procedure, shortened: as §3
[8] = tested on: Phosphatidylinositol 4,5-bisphosphate 3-kinase catalytic subunit alpha isoform (Homo sapiens), P42336 [H1047R]; test: Inhibition of PI3Kalpha H1047R mutant in human HCT116 cells assessed as inhibition of Akt phosphorylation at S473 residue relative to DMSO; format: cell-based; conditions: HCT-116; procedure, shortened: as §2
[9] = tested on: HCT-116; test: Selectivity index, ratio of IC50 for human HCT116 cell to IC50 for PI3Kalpha H1047R mutant expressing human HCT116 cell; format: functional

Chain of Phosphatidylinositol 4,5-bisphosphate 3-kinase catalytic subunit alpha isoform (Homo sapiens) (P42336 whole entry, canonical isoform): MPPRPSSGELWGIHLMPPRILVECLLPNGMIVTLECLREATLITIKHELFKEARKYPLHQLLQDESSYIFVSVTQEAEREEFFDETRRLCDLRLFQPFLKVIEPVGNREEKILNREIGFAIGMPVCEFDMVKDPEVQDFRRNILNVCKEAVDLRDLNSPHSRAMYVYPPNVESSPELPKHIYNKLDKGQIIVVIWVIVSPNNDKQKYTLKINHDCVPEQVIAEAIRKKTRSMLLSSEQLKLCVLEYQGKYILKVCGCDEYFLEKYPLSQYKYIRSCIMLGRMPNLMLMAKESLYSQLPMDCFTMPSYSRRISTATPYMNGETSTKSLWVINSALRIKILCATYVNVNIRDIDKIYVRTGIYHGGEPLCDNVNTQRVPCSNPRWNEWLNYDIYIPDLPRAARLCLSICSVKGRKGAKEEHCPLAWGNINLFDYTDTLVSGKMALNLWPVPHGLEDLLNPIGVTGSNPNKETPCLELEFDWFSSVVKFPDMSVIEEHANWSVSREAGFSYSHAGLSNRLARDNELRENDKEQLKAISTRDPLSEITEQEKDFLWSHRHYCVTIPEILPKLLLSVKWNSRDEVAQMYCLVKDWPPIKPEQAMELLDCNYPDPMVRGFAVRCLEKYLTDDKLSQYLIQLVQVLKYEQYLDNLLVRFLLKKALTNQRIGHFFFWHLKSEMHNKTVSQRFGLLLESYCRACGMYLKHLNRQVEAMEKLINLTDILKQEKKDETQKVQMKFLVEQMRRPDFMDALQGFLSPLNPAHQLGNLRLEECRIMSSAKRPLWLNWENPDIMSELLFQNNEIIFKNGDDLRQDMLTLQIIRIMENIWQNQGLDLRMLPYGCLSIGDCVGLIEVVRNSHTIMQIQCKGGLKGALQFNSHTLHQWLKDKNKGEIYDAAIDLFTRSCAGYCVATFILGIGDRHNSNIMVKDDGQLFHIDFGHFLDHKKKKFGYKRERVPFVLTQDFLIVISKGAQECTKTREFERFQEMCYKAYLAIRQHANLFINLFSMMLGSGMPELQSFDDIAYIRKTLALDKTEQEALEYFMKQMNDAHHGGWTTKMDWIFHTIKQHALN
Chain of Phosphatidylinositol 4,5-bisphosphate 3-kinase catalytic subunit alpha isoform (Homo sapiens), P42336 [H1047R] (P42336 whole entry H1047R, canonical isoform): as the sequence (P42336 whole entry, canonical isoform) above, with H1047R counted along it

Row | SMILES | IC50 [1] | fold change (FC) [2] | IC50 [3] | fold change (FC) [4] | fold change (FC) [5] | fold change (FC) [6] | fold change (FC) [7] | fold change (FC) [8] | Ratio IC50 [9]
1 | O=C(NCc1ccccc1)c1cnc2ccccc2c1 | 120 µM | 1.59 | 65 µM | 0.87 | 0.81 | 0.06 | 0.7 | 0.3 | 
2 | COc1ccc(NC(=O)c2c(O)c3cc(OC)ccc3[nH]c2=O)cc1 | 6.3 µM | 1.66 | 64 µM | 0.64 | 0.01 | 3.9 | 0.82 | 0.44 | 10
3 | Cc1ccc(NC(=O)c2c(O)c3cc(C)ccc3[nH]c2=O)cc1 | 5.6 µM | 1.66 | 27 µM | 0.79 | 1 | 1.14 | 0.75 | 0.41 | 4.8
4 | O=C(Nc1ccc(F)cc1)c1c(O)c2cc(F)ccc2[nH]c1=O | 6.9 µM | 0.95 | 15 µM | 0.59 | 1.01 | 1.37 | 0.65 | 0.86 | 2.2
5 | O=C(NCc1ccccc1)c1cc2ccccc2[nH]c1=O | 330 µM | 0.09 | 420 µM | 0.8 | 0.92 | 0.05 | 0.14 | 0.13 | 
6 | Cn1c(=O)c(C(=O)Nc2ccccc2)c(O)c2ccccc21 | 100 µM |  | 110 µM |  |  |  |  |  | 
7 | O=c1cc(N2CCOCC2)oc2c(-c3ccccc3)cccc12 |  | 0.01 |  |  |  |  |  | 0.41 | 
8 | O=C(NCc1ccccc1)c1cnc2ccccc2c1O | 19 µM | 1 | 24 µM | 0.88 | 0.71 | 0.2 | 0.56 | 0.2 | 

Continued, in another order:

Row | IC50 [1] | fold change (FC) [2] | IC50 [3] | fold change (FC) [4] | fold change (FC) [5] | fold change (FC) [6] | fold change (FC) [7] | fold change (FC) [8] | SMILES | Ratio IC50 [9]
9 | 3.6 µM | 1.6 | 22 µM | 0.75 | 0.88 | 5.05 | 0.69 | 1.23 | O=C(Nc1ccccc1F)c1c(O)c2cccc(F)c2[nH]c1=O | 6
10 | 2.5 µM | 0.11 | 9.4 µM | 0.71 | 0.01 | 4.99 | 0.89 | 0.4 | O=C(Nc1ccccc1)c1c(O)nc2ccccc2c1O | 3.8
11 | 0.28 µM | 1.01 | 6.5 µM | 0.9 | 0.4 | 1.35 | 0.75 | 0.51 | O=C(Nc1cccc(F)c1)c1c(O)c2ccc(F)cc2[nH]c1=O | 23
